Assay results published in ChEMBL document CHEMBL3580561, “Mitigation of Acetylcholine Esterase Activity in the 1,7-Diazacarbazole Series of Inhibitors of Checkpoint Kinase 1” (J Med Chem, 2015).

Columns and labels:
[1] = biological target: T1, Serine/threonine-protein kinase Chk1 (Homo sapiens, UniProt O14757); assay: Inhibition of human recombinant Chk1 using biotinylated AKT substrate after 30 mins by Alphascreen biochemical assay
T1 sequence (O14757 whole entry): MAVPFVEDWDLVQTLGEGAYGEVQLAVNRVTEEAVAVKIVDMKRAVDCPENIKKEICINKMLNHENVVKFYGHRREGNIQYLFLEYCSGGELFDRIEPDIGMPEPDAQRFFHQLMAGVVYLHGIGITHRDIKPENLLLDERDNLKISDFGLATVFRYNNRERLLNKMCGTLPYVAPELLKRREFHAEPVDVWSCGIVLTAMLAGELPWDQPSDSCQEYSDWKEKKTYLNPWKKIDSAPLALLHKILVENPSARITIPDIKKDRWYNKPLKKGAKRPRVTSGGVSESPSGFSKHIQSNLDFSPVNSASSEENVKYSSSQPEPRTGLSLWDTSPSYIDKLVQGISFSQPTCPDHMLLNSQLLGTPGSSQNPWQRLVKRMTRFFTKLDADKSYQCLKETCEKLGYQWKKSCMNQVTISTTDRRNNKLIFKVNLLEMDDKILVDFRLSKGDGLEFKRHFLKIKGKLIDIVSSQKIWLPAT

[2] = biological target: T1, Serine/threonine-protein kinase Chk1; assay: Inhibition of CHK1 in human HT29 cells assessed as phosphorylation of histone H3 after 24 hrs by checkpoint abrogation cellular assay; format: cell-based, HT-29
HT-29 [3] = assay: Cytotoxicity against human HT-29 cells assessed as 10-fold reduction of gemcitabine IC50 after 72 hrs by Isobologram assay; format: functional; conditions: HT-29, 72 h
Method in brief: (§1)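 HT-29 cells exposed 72 h to a range of gemcitabine concentrations, alone or combined with a range of ChK1 inhibitor concentrations. Viability read by CellTiter-Glo luminescence. […] Synergy assessed by combination index or Bliss independence.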

HT-29 [4] = assay: Cytotoxicity against human HT-29 cells after 72 hrs by CellTiter-Glo luminescent assay; format: functional; conditions: HT-29, 72 h; method in brief: as §1
HT-29 [5] = assay: Cytotoxicity against human HT-29 cells assessed as 10-fold reduction of gemcitabine IC50 after 72 hrs by Isobologram assay relative to untreated control; format: functional
Method in brief: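 HT-29 cells exposed 72 h to a range of gemcitabine hydrochloride concentrations, alone or combined with varying ChK1 inhibitor concentrations. Viability read by CellTiter-Glo luminescence. […] Synergy judged by combination index or Bliss independence analysis.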

HT-29 [6] = assay: Potentiation of 60 mg/kg gemcitabine-induced anticancer activity in human HT-29 cells xenografted in po treated mouse assessed as increase in gammaH2AX by Western blot analysis; format: functional, organism-based
Method in brief: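 HT-29 xenograft mice (n=4 per randomized group) got gemcitabine 60 mg/kg or saline. After 24 h they received an oral inhibitor dose in MCT (0.5% methylcellulose/0.2% Tween 80) or vehicle. Tumors were excised 16 h later, flash-frozen and lysed. Western blots (25 μg/lane) were probed for pS139 H2AX and total H2AX with IR-dye detection. The γH2AX:total ratio is expressed as fold-change from the gemcitabine-only group mean.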

HT-29 [7] = assay: Potentiation of gemcitabine-induced anticancer activity in human HT-29 cells xenografted in po treated NCr nude mouse assessed as reduction in tumor volume measured after five cycles with 120 mg/kg, ip gemcitabine at five day intervals; format: functional, organism-based
Method in brief: (§2)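 NCr nude mice aged 8–12 weeks were inoculated with 5×10^6 HT-29 cells in HEPES-buffered saline:Matrigel 50:50. At 125–250 mm³, tumors were split into volume-matched cohorts (n=5 or 10). Gemcitabine in saline was given i.p., and the inhibitor as an MCT suspension by oral gavage 24 h later. Tumor volume and body weight were monitored. %TGI was derived by linear mixed-effect modeling, with two-way ANOVA/Tukey for p-values.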

Mus musculus [8] = assay: Toxicity in human HT-29 cells xenografted in NCr nude mouse assessed as body weight change measured after five cycles with 120 mg/kg, ip gemcitabine at five day intervals at 50 mg/kg, po; format: organism-based; conditions: in vivo; method in brief: as §2
Acetylcholinesterase = Acetylcholinesterase (Homo sapiens, UniProt P22303); assay: Inhibition of human acetylcholine esterase by horseradish peroxidase-coupled fluorescence assay
Acetylcholinesterase, sequence (P22303 whole entry): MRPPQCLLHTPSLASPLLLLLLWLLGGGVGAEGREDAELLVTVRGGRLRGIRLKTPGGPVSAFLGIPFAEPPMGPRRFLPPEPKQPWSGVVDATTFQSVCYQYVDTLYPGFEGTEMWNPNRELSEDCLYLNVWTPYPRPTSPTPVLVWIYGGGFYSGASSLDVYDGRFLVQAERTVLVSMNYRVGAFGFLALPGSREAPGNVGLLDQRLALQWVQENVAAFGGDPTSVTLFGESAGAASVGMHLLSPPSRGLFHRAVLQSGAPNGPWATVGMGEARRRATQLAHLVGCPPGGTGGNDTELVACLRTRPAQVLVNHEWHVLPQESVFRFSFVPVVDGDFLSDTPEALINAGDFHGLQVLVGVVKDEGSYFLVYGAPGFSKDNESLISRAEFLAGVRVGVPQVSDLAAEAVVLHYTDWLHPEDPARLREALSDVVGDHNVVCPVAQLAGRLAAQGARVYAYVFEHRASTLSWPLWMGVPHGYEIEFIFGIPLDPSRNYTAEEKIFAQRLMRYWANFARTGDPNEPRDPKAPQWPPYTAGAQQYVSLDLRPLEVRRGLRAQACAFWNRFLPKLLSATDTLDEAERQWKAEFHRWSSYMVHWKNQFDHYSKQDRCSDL
Method in brief: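 Human AChE at 0.006 U/ml, with 0.25 μM acetylcholine chloride, 0.06 U/ml choline oxidase, 0.05 U/ml horseradish peroxidase and 200 μM Amplex Red, in proprietary buffer with test compound. Incubated 30 min at 25 °C. Fluorescence read.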

[9] = Clearance in CD1 mouse at 1 mg/kg, iv solution at pH 4.5; format: ADME, organism-based; conditions: in vivo
[10] = Clearance in Sprague-Dawley rat at 1 mg/kg, iv solution at pH 4.5; format: ADME, organism-based; conditions: in vivo
[11] = Clearance in Beagle dog at 1 mg/kg, iv solution at pH 4.5; format: ADME, organism-based, Canis lupus familiaris; conditions: in vivo
[12] = Clearance in cynomolgus monkey at 1 mg/kg, iv solution at pH 4.5; format: ADME, organism-based, Macaca fascicularis; conditions: in vivo
[13] = Volume of distribution at steady state in CD1 mouse at 1 mg/kg, iv solution at pH 4.5; format: ADME, organism-based; conditions: in vivo, read-out: Vdss
[14] = Volume of distribution at steady state in Sprague-Dawley rat at 1 mg/kg, iv solution at pH 4.5; format: ADME, organism-based; conditions: in vivo, read-out: Vdss
[15] = Volume of distribution at steady state in Beagle dog at 1 mg/kg, iv solution at pH 4.5; format: ADME, organism-based, Canis lupus familiaris; conditions: in vivo, read-out: Vdss
[16] = Volume of distribution at steady state in cynomolgus monkey at 1 mg/kg, iv solution at pH 4.5; format: ADME, organism-based, Macaca fascicularis; conditions: in vivo, read-out: Vdss
[17] = (§3) AUC in CD1 mouse at 5 mg/kg, po suspension at pH 6.5; format: ADME, organism-based; conditions: CD1, mouse, in vivo, 5 mg/kg, pH 6.5
[18] = AUC in Sprague-Dawley rat at 5 mg/kg, po suspension at pH 6.5; format: ADME, organism-based; conditions: in vivo
[19] = AUC in Beagle dog at 2 mg/kg, po suspension at pH 6.5; format: ADME, organism-based, Canis lupus familiaris; conditions: in vivo
[20] = AUC in cynomolgus monkey at 2 mg/kg, po suspension at pH 6.5; format: ADME, organism-based, Macaca fascicularis; conditions: in vivo
[21] = Cmax in CD1 mouse at 5 mg/kg, po suspension at pH 6.5; format: ADME, organism-based; parameters: dose 5 mg/kg, route oral; conditions: in vivo
[22] = Cmax in Sprague-Dawley rat at 5 mg/kg, po suspension at pH 6.5; format: ADME, organism-based; parameters: dose 5 mg/kg, route oral; conditions: in vivo
[23] = Cmax in Beagle dog at 2 mg/kg, po suspension at pH 6.5; format: ADME, organism-based, Canis lupus familiaris; parameters: dose 2 mg/kg, route oral; conditions: in vivo
[24] = Cmax in cynomolgus monkey at 2 mg/kg, po suspension at pH 6.5; format: ADME, organism-based, Macaca fascicularis; parameters: dose 2 mg/kg, route oral; conditions: in vivo
[25] = (§4) Oral bioavailability in CD1 mouse at 5 mg/kg suspension at pH 6.5; format: ADME, organism-based; conditions: CD1, mouse, in vivo, 5 mg/kg, pH 6.5
[26] = Oral bioavailability in Sprague-Dawley rat at 5 mg/kg suspension at pH 6.5; format: ADME, organism-based; conditions: in vivo
[27] = Oral bioavailability in Beagle dog at 2 mg/kg suspension at pH 6.5; format: ADME, organism-based, Canis lupus familiaris; conditions: in vivo
[28] = Oral bioavailability in cynomolgus monkey at 2 mg/kg suspension at pH 6.5; format: ADME, organism-based, Macaca fascicularis; conditions: in vivo
[29] = Plasma protein binding in CD1 mouse; format: ADME, cell-free; conditions: read-out: PPB (converted)
[30] = Plasma protein binding in Sprague-Dawley rat; format: ADME, cell-free; conditions: read-out: PPB (converted)
[31] = Plasma protein binding in Beagle dog; format: ADME, cell-free, Canis lupus familiaris; conditions: read-out: PPB (converted)
[32] = Plasma protein binding in cynomolgus monkey; format: ADME, cell-free, Macaca fascicularis; conditions: read-out: PPB (converted)
HT-29 [33] = assay: Potentiation of gemcitabine-induced anticancer activity in human HT-29 cells xenografted in po treated NCr nude mouse assessed as reduction in tumor volume measured after four cycles with 60 mg/kg, ip gemcitabine at four day intervals; format: functional, organism-based; method in brief: as §2
HT-29 [34] = assay: Potentiation of gemcitabine-induced anticancer activity in human HT-29 cells xenografted in NCr nude mouse assessed as reduction in tumor volume measured after four cycles with 60 mg/kg, ip gemcitabine at four day intervals at 50 mg/kg, po; format: functional; parameters: scale not given: the % may be the effect or the level left
Method in brief: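 NCr nude mice, 8–12 weeks old, inoculated with 5×10^6 HT-29 cells in HEPES-buffered saline:Matrigel 50:50. Volume-matched cohorts formed at 125–250 mm³. Gemcitabine 60 mg/kg given i.p. in saline. Inhibitor given orally in 0.5% methylcellulose/0.2% Tween 80 suspension 24 h later. Four cycles at four-day intervals. Tumor volume monitored. %TGI by linear mixed-effect modeling; two-way ANOVA with Tukey test.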

Mus musculus [35] = assay: Toxicity in human HT-29 cells xenografted in NCr nude mouse assessed as body weight change measured after four cycles with 60 mg/kg, ip gemcitabine at four day intervals at 50 mg/kg, po; format: organism-based; conditions: in vivo; method in brief: as §2
Mus musculus [36] = assay: as §3; format: ADME, organism-based; conditions: mouse, in vivo, pH 6.5, 5 mg/kg
Mus musculus [37] = assay: as §4; format: ADME, organism-based; conditions: mouse, in vivo, pH 6.5, 5 mg/kg

N#Cc1cc2c(cn1)[nH]c1ncc(-c3ccc(CN4CCCCC4)cc3)cc12
IC50 [1]: 0.001 µM
EC50 [2]: 0.0532 µM
EC10 (HT-29 [3]): 0.01 µM
GI50 (HT-29 [4]): 8.7 µM
fold change (FC) (HT-29 [5]): 870
Activity (HT-29 [6]): Dose-dependent effect
Activity (HT-29 [7]): Dose-dependent effect
Activity (Mus musculus [8]): Non-toxic
IC50 (Acetylcholinesterase): 0.333 µM
clearance [9]: 55.8 mL/min/kg
clearance [10]: 24.7 mL/min/kg
clearance [11]: 118 mL/min/kg
clearance [12]: 45.8 mL/min/kg
Vd [13]: 6.57 L/kg
Vd [14]: 6.35 L/kg
Vd [15]: 23.4 L/kg
Vd [16]: 25.7 L/kg
AUC [17]: 2.68 µM·h
AUC [18]: 6.19 µM·h
AUC [19]: 0.101 µM·h
AUC [20]: 0.869 µM·h
Cmax [21]: 386 nM
Cmax [22]: 520 nM
Cmax [23]: 21 nM
Cmax [24]: 44 nM
bioavailability [25]: 86.5%
bioavailability [26]: 67.4%
bioavailability [27]: 13.1%
bioavailability [28]: 43.8%
fraction unbound [29]: 0.05
fraction unbound [30]: 0.047
fraction unbound [31]: 0.132
fraction unbound [32]: 0.117

N#Cc1cc2c(cn1)[nH]c1ncc(-c3ccc(CN4CCC5(CC4)COC5)cc3)cc12
IC50 [1]: 0.0025 µM
EC50 [2]: 0.0728 µM
EC10 (HT-29 [3]): 0.016 µM
GI50 (HT-29 [4]): > 2.5 µM
fold change (FC) (HT-29 [5]): > 156
Activity (HT-29 [6]): Dose-dependent effect
Activity (HT-29 [33]): Dose-dependent effect
Activity (HT-29 [34]): 111%
Activity (Mus musculus [35]): Non-toxic
IC50 (Acetylcholinesterase): 2.42 µM
clearance [10]: 27.5 mL/min/kg
clearance [11]: 10.9 mL/min/kg
clearance [12]: 30.8 mL/min/kg
Vd [13]: 7.33 L/kg
Vd [14]: 7.55 L/kg
Vd [15]: 9.63 L/kg
Vd [16]: 17.1 L/kg
AUC (Mus musculus [36]): 1.33 µM·h
AUC [18]: 8.63 µM·h
AUC [19]: 3.51 µM·h
AUC [20]: 0.91 µM·h
Cmax [21]: 191 nM
Cmax [22]: 1100 nM
Cmax [23]: 200 nM
Cmax [24]: 86 nM
F (Mus musculus [37]): 48.5%
bioavailability [26]: 116%
bioavailability [27]: 46.7%
bioavailability [28]: 34%
fraction unbound [29]: 0.038
fraction unbound [30]: 0.025
fraction unbound [31]: 0.052
fraction unbound [32]: 0.049

c1cc(-c2cc3c(cn2)[nH]c2ncc(-c4ccc(CN5CCCCC5)cc4)cc23)cnn1
IC50 [1]: 0.0029 µM
EC50 [2]: 0.656 µM
IC50 (Acetylcholinesterase): 1.04 µM

CN1CCN(c2cccc(-c3cnc4[nH]c5cnc(C#N)cc5c4c3)c2)CC1
IC50 [1]: 0.0019 µM
EC50 [2]: 0.133 µM
IC50 (Acetylcholinesterase): 4.77 µM

CCN1CCc2cc(-c3cnc4[nH]c5cnc(C#N)cc5c4c3)ccc2C1
IC50 [1]: 0.0023 µM
EC50 [2]: 0.152 µM
IC50 (Acetylcholinesterase): 0.16 µM
